Data as given in ChEMBL document CHEMBL2412964, “Discovery of novel tetrahydro-pyrazolo [4,3-c] pyridines for the treatment of neuropathic pain: synthesis and neuropharmacology” (Eur J Med Chem, 2013).

What was measured:
Mus musculus [1] = experiment: Antinociceptive activity in Swiss albino mouse assessed as inhibition of formalin-induced flinching at 5 mg/kg administered 30 mins prior to test measured for 10 to 30 mins relative to control; type: functional
Mus musculus [2] = experiment: Antinociceptive activity in Swiss albino mouse assessed as inhibition of formalin-induced flinching at 5 mg/kg administered 30 mins prior to test measured up to 5 mins relative to control; type: functional
Mus musculus [3] = experiment: Antinociceptive activity in Swiss albino mouse assessed as inhibition of acetic acid-induced writhing at 5 mg/kg administered 30 mins prior to acetic acid-challenge measured for 30 mins relative to control; type: functional
Mus musculus [4] = experiment: Neurotoxicity in Swiss albino mouse assessed as minimal motor impairment at 300 mg/kg after 4 hrs by rotarod test; type: toxicity, organism-based; design: dose 300 mg/kg; settings: in vivo
Method in brief: (§1)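 Swiss albino mice of either sex, 20-25 g, dosed at 30, 100 and 300 mg/kg, three per group. Minimal motor impairment scored by rotarod at 0.5 and 4.0 h after dosing. Reported value is the lowest dose giving impairment in half or more of the mice.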

Mus musculus [5] = experiment: Neurotoxicity in Swiss albino mouse assessed as minimal motor impairment at 300 mg/kg after 0.5 hrs by rotarod test; type: toxicity, organism-based; design: dose 300 mg/kg; settings: in vivo; method in brief: as §1
Rattus norvegicus [6] = experiment: Antinociceptive activity in Wistar rat partial sciatic nerve ligation model assessed as reversal of mechanical allodynia at 100 mg/kg, ip after 120 mins (reference value: 2.9 +/- 0.3%); type: functional; settings: route intraperitoneal
Rattus norvegicus [7] = experiment: Antinociceptive activity in Wistar rat partial sciatic nerve ligation model assessed as reversal of mechanical allodynia at 100 mg/kg, ip after 60 mins (reference value: 2.8 +/- 0.3%); type: functional; settings: route intraperitoneal
Rattus norvegicus [8] = experiment: Antinociceptive activity in Wistar rat partial sciatic nerve ligation model assessed as reversal of mechanical allodynia at 100 mg/kg, ip after 30 mins (reference value: 2.9 +/- 0.3%); type: functional; settings: route intraperitoneal
Rattus norvegicus [9] = experiment: Antinociceptive activity in Wistar rat chronic constriction injury model assessed as reversal of mechanical allodynia at 100 mg/kg, ip after 120 mins (reference value: 5.3 +/- 0.5%); type: functional; settings: route intraperitoneal
Rattus norvegicus [10] = experiment: Antinociceptive activity in Wistar rat chronic constriction injury model assessed as reversal of mechanical allodynia at 100 mg/kg, ip after 60 mins (reference value: 4.9 +/- 1.0%); type: functional; settings: route intraperitoneal
Rattus norvegicus [11] = experiment: Antinociceptive activity in Wistar rat chronic constriction injury model assessed as reversal of mechanical allodynia at 100 mg/kg, ip after 30 mins (reference value: 4.7 +/- 2.1%); type: functional; settings: route intraperitoneal
Rattus norvegicus [12] = experiment: Antinociceptive activity in Wistar rat partial sciatic nerve ligation model assessed as reversal of cold allodynia at 100 mg/kg, ip after 120 mins (reference value: 1.5 +/- 0.5%); type: functional; settings: route intraperitoneal
Rattus norvegicus [13] = experiment: Antinociceptive activity in Wistar rat partial sciatic nerve ligation model assessed as reversal of cold allodynia at 100 mg/kg, ip after 60 mins (reference value: 2.5 +/- 0.3%); type: functional; settings: route intraperitoneal
Rattus norvegicus [14] = experiment: Antinociceptive activity in Wistar rat partial sciatic nerve ligation model assessed as reversal of cold allodynia at 100 mg/kg, ip after 30 mins (reference value: 4.1 +/- 1.0%); type: functional; settings: route intraperitoneal
Rattus norvegicus [15] = experiment: Antinociceptive activity in Wistar rat chronic constriction injury model assessed as reversal of cold allodynia at 100 mg/kg, ip after 120 mins (reference value: 5.4 +/- 1.9%); type: functional; settings: route intraperitoneal
Rattus norvegicus [16] = experiment: Antinociceptive activity in Wistar rat chronic constriction injury model assessed as reversal of cold allodynia at 100 mg/kg, ip after 60 mins (reference value: 6.3 +/- 1.9%); type: functional; settings: route intraperitoneal
Rattus norvegicus [17] = experiment: Antinociceptive activity in Wistar rat chronic constriction injury model assessed as reversal of cold allodynia at 100 mg/kg, ip after 30 mins (reference value: 0.6 +/- 2.7%); type: functional; settings: route intraperitoneal
Rattus norvegicus [18] = experiment: Antinociceptive activity in Wistar rat partial sciatic nerve ligation model assessed as reversal of tactile allodynia at 100 mg/kg, ip after 120 mins relative to control; type: functional; settings: route intraperitoneal
Rattus norvegicus [19] = experiment: Antinociceptive activity in Wistar rat partial sciatic nerve ligation model assessed as reversal of tactile allodynia at 100 mg/kg, ip after 60 mins (reference value: 12.5 +/- 1.2%); type: functional; settings: route intraperitoneal
Rattus norvegicus [20] = experiment: Antinociceptive activity in Wistar rat partial sciatic nerve ligation model assessed as reversal of tactile allodynia at 100 mg/kg, ip after 30 mins (reference value: 7.7 +/- 0.7%); type: functional; settings: route intraperitoneal
Rattus norvegicus [21] = experiment: Antinociceptive activity in Wistar rat chronic constriction injury model assessed as reversal of tactile allodynia at 100 mg/kg, ip after 120 mins (reference value: 4.1 +/- 2.1%); type: functional; settings: route intraperitoneal
Rattus norvegicus [22] = experiment: Antinociceptive activity in Wistar rat chronic constriction injury model assessed as reversal of tactile allodynia at 100 mg/kg, ip after 60 mins (reference value: 1.3 +/- 0.3%); type: functional; settings: route intraperitoneal
Rattus norvegicus [23] = experiment: Antinociceptive activity in Wistar rat chronic constriction injury model assessed as reversal of tactile allodynia at 100 mg/kg, ip after 30 mins (reference value: 3.4 +/- 0.8%); type: functional; settings: route intraperitoneal
Rattus norvegicus [24] = experiment: Antinociceptive activity in Wistar rat partial sciatic nerve ligation model assessed as reversal of spontaneous pain response at 100 mg/kg, ip after 120 mins (reference value: 1.2 +/- 0.1%); type: functional; settings: route intraperitoneal
Rattus norvegicus [25] = experiment: Antinociceptive activity in Wistar rat partial sciatic nerve ligation model assessed as reversal of spontaneous pain response at 100 mg/kg, ip after 60 mins (reference value: 2.9 +/- 0.3%); type: functional; settings: route intraperitoneal
Rattus norvegicus [26] = experiment: Antinociceptive activity in Wistar rat partial sciatic nerve ligation model assessed as reversal of spontaneous pain response at 100 mg/kg, ip after 30 mins (reference value: 3.2 +/- 0.3%); type: functional; settings: route intraperitoneal
Rattus norvegicus [27] = experiment: Antinociceptive activity in Wistar rat chronic constriction injury model assessed as reversal of spontaneous pain response at 100 mg/kg, ip after 120 mins (reference value: 4.5 +/- 0.2%); type: functional; settings: route intraperitoneal
Rattus norvegicus [28] = experiment: Antinociceptive activity in Wistar rat chronic constriction injury model assessed as reversal of spontaneous pain response at 100 mg/kg, ip after 60 mins (reference value: 4.6 +/- 0.6%); type: functional; settings: route intraperitoneal
Rattus norvegicus [29] = experiment: Antinociceptive activity in Wistar rat chronic constriction injury model assessed as reversal of spontaneous pain response at 100 mg/kg, ip after 30 mins (reference value: 8.9 +/- 4.6%); type: functional; settings: route intraperitoneal
Mus musculus [30] = experiment: Antinociceptive activity in Swiss albino mouse assessed as inhibition of formalin-induced flinching at 100 mg/kg administered 30 mins prior to test measured for 10 to 30 mins relative to control; type: functional
Mus musculus [31] = experiment: Antinociceptive activity in Swiss albino mouse assessed as inhibition of formalin-induced flinching at 100 mg/kg administered 30 mins prior to test measured up to 5 mins relative to control; type: functional
Mus musculus [32] = experiment: Antinociceptive activity in Swiss albino mouse assessed as inhibition of acetic acid-induced writhing at 100 mg/kg administered 30 mins prior to acetic acid-challenge measured for 30 mins relative to control; type: functional
Method in brief: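 Swiss albino mice (20–25 g, either sex); writhing induced by i.p. 0.1 mL of 2.0% v/v acetic acid given half an hour after test compound dosing.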

Mus musculus [33] = species: Mus musculus; experiment: Neurotoxicity in Swiss albino mouse assessed as minimal motor impairment after 4 hrs by rotarod test; type: toxicity, organism-based; settings: in vivo
Method in brief: (§2)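 Mice, either sex, 20-25 g, dosed at 30, 100 and 300 mg/kg. Minimal motor impairment was scored on the rotarod at 0.5 and 4.0 h. Value reported is the minimum dose showing the effect in half or more of three mice per group.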

Mus musculus [34] = species: Mus musculus; experiment: Neurotoxicity in Swiss albino mouse assessed as minimal motor impairment after 0.5 hrs by rotarod test; type: toxicity, organism-based; settings: in vivo; method in brief: as §2

COc1ccc2c(c1)c(CC(=O)O)c(C)n2C(=O)c1ccc(Cl)cc1 [INDOMETHACIN]
inhibition in vivo at 5 mg/kg (Mus musculus [1]): 72.1% | inhibition in vivo at 5 mg/kg (Mus musculus [2]): 4.7% | inhibition in vivo at 5 mg/kg (Mus musculus [3]): 96.1% | Activity (Mus musculus [4]): Non-toxic | Activity (Mus musculus [5]): Non-toxic

CCN1CCc2c(c(C)nn2C(=O)Nc2cc(C)ccc2C)C1
Activity (Rattus norvegicus [6]): 14.6% | Activity (Rattus norvegicus [7]): 20.8% | Activity (Rattus norvegicus [8]): 39.6% | Activity (Rattus norvegicus [9]): 16.8% | Activity (Rattus norvegicus [10]): 20.7% | Activity (Rattus norvegicus [11]): 3.8% | Activity (Rattus norvegicus [12]): 12% | Activity (Rattus norvegicus [13]): 14.8% | Activity (Rattus norvegicus [14]): 17.1% | Activity (Rattus norvegicus [15]): 14.1% | Activity (Rattus norvegicus [16]): 18.7% | Activity (Rattus norvegicus [17]): 18.4% | Activity (Rattus norvegicus [18]): 3.5% | Activity (Rattus norvegicus [19]): 16% | Activity (Rattus norvegicus [20]): 27.6% | Activity (Rattus norvegicus [21]): 2.2% | Activity (Rattus norvegicus [22]): 9.9% | Activity (Rattus norvegicus [23]): 17.3% | Activity (Rattus norvegicus [24]): 4.8% | Activity (Rattus norvegicus [25]): 11.1% | Activity (Rattus norvegicus [26]): 7.5% | Activity (Rattus norvegicus [27]): 27.7% | Activity (Rattus norvegicus [28]): 33.3% | Activity (Rattus norvegicus [29]): 23.6% | inhibition in vivo at 100 mg/kg (Mus musculus [30]): 55.8% | inhibition in vivo at 100 mg/kg (Mus musculus [31]): 2.6% | inhibition in vivo at 100 mg/kg (Mus musculus [32]): 62.2% | MLD (Mus musculus [33]): 300 mg/kg | MLD (Mus musculus [34]): 300 mg/kg
